# Test results taken from ChEMBL document CHEMBL4765231 (J Med Chem, 2016).
# pEC50, pIC50: −log10 of the molar value. The source made the active and inactive calls. The calls are words filed in the database; no cut-off is given here.
# What was measured:
# [1] = Toxicity in dog assessed as adverse event at > 10 uM; design: species or system Canis lupus familiaris; conditions: in vivo
# Procedure, shortened: (§1)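 Single ascending dose studies, with CNS-related adverse events monitored.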
# [2] = molecular target: T1, Sodium channel protein type 8 subunit alpha (Homo sapiens, UniProt Q9UQD0); assay: Inhibition of NaV1.6 (unknown origin) at 10 Hz frequency by whole cell manual patch clamp technique
# T1 sequence (Q9UQD0 whole entry): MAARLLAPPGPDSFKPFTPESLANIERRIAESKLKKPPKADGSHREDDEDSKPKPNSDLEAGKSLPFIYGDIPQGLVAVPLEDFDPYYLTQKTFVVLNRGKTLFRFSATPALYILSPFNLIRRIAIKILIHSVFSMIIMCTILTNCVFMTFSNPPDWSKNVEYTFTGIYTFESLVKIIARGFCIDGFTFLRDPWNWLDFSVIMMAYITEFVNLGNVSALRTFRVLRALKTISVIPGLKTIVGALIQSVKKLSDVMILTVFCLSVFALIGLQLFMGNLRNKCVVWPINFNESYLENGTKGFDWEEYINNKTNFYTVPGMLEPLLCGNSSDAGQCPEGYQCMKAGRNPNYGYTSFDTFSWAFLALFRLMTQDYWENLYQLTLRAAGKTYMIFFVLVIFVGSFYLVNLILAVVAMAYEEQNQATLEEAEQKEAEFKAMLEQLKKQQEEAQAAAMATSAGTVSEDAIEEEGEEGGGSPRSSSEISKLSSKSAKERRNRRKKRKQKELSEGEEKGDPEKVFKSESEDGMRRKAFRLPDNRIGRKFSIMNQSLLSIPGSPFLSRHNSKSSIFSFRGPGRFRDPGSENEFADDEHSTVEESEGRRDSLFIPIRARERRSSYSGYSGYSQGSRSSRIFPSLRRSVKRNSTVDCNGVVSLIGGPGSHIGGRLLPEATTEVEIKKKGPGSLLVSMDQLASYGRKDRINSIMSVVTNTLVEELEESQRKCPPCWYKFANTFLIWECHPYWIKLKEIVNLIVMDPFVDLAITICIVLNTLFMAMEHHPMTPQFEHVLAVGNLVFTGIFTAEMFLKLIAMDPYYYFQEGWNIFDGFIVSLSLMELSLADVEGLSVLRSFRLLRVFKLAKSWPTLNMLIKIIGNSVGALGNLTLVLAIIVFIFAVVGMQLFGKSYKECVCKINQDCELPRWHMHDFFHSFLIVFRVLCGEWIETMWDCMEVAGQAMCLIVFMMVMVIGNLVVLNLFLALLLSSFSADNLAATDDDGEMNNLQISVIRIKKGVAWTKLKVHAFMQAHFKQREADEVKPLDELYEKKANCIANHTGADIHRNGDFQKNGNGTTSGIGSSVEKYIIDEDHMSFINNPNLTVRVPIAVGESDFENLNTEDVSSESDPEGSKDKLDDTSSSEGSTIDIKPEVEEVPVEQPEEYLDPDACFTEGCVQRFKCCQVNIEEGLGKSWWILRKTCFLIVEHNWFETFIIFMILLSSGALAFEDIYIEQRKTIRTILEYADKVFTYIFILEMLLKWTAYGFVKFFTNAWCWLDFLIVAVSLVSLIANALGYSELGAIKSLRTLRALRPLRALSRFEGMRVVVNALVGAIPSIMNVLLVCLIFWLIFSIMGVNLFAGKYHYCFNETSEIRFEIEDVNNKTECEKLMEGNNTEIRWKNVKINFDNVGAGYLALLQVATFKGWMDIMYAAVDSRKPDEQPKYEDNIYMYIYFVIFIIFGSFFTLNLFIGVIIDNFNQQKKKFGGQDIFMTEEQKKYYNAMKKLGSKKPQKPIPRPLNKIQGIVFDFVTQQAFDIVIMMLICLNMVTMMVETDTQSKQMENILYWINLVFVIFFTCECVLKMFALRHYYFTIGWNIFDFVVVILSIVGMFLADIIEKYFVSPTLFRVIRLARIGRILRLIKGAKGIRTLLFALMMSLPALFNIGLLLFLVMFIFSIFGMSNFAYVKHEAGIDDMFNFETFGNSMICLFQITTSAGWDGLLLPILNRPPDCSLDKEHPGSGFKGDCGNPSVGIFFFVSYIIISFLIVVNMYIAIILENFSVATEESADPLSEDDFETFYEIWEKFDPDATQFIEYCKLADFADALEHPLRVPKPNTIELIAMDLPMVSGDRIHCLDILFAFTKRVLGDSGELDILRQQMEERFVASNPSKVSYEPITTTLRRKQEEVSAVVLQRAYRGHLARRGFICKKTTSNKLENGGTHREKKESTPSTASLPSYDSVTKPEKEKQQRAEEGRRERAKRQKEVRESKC
# Procedure, shortened: (§2)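 Whole-cell manual patch clamp on non-cardiac NaV1.x channels, run at room temperature. Series resistance was compensated 90% so the command potential was reached within microseconds.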
# [3] = Clearance in iv dosed Beagle dog; format: ADME, organism-based, Canis lupus familiaris; conditions: in vivo
# [4] = species: Oryctolagus cuniculus; assay: Cardioprotective activity in New Zealand rabbit model of LAD coronary artery occlusion-induced ischemia-reperfusion injury assessed as inhibition of ST segment elevation at 0.25 uM for 30 mins followed by induction of ischemia for 15 mins and subsequent reperfusion for 15 mins by electrocardiographic analysis; format: functional; design: scale not given: the % may be the effect or the level left; conditions: time 60 min, 1 h
# [5] = Half-life in iv dosed cynomolgus monkey; format: ADME, organism-based, Macaca fascicularis; conditions: in vivo
# [6] = Intrinsic clearance in Beagle dog hepatocytes; format: ADME, cell-based, Canis lupus familiaris, Hepatocyte; conditions: read-out: CLH (converted)
# [7] = Clearance in iv dosed cynomolgus monkey; format: ADME, organism-based, Macaca fascicularis; conditions: in vivo
# [8] = Toxicity in New Zealand rabbit model of LAD coronary artery occlusion-induced ischemia-reperfusion injury assessed as effect on ECG interval at 0.25 to 0.5 uM; design: species or system Oryctolagus cuniculus; conditions: in vivo, dose 0.25-0.5 µM
# [9] = species: Oryctolagus cuniculus; assay: Cardioprotective activity in New Zealand rabbit heart assessed as reversal of ATX-II induced late sodium current increase in QT interval by electrocardiographic analysis; format: functional
# [10] = molecular target: T1, Sodium channel protein type 8 subunit alpha; assay: Inhibition of NaV1.6 (unknown origin) at 25 Hz frequency by whole cell manual patch clamp technique; procedure, shortened: as §2
# [11] = Metabolic stability in dog microsomes assessed as half life; format: ADME, Canis lupus familiaris, Microsome
# [12] = Permeability of compound across apical to basolateral side in human Caco-2 cells; format: ADME, cell-based; conditions: read-out: permeability
# [13] = species: Oryctolagus cuniculus; assay: Cardioprotective activity in New Zealand White rabbit heart assessed as reversal of ATX-II induced late sodium current prolongation in change in duration of monophasic action potential at 90 percent repolarization at 1 uM by electrocardiographic analysis relative to control; format: functional
# [14] = Permeability of compound across basolateral to apical side in human Caco-2 cells; format: ADME, cell-based; conditions: read-out: permeability
# [15] = molecular target: T2, Sodium channel protein type 4 subunit alpha (Homo sapiens, UniProt P35499); assay: Inhibition of NaV1.4 (unknown origin) at 10 Hz frequency by whole cell manual patch clamp technique; procedure, shortened: as §2
# [16] = tested on: Oryctolagus cuniculus; assay: Cardioprotective activity in rabbit model of left circumflex artery ligation-induced ischemia assessed as inhibition of VT-VF at 0.125 to 1.5 mg/kg by electrocardiographic analysis; format: functional, organism-based; conditions: dose 0.125-1.5 mg/kg
# [17] = species: Oryctolagus cuniculus; assay: Cardioprotective activity in New Zealand White rabbit heart assessed as reversal of ATX-II induced late sodium current prolongation in change in duration of monophasic action potential at 90 percent repolarization by electrocardiographic analysis relative to control; format: functional, tissue-based
# [18] = molecular target: T3, Sodium channel protein type 3 subunit alpha (Homo sapiens, UniProt Q9NY46); assay: Inhibition of NaV1.3 (unknown origin) at 10 Hz frequency by whole cell manual patch clamp technique; procedure, shortened: as §2
# T3 sequence (Q9NY46 whole entry): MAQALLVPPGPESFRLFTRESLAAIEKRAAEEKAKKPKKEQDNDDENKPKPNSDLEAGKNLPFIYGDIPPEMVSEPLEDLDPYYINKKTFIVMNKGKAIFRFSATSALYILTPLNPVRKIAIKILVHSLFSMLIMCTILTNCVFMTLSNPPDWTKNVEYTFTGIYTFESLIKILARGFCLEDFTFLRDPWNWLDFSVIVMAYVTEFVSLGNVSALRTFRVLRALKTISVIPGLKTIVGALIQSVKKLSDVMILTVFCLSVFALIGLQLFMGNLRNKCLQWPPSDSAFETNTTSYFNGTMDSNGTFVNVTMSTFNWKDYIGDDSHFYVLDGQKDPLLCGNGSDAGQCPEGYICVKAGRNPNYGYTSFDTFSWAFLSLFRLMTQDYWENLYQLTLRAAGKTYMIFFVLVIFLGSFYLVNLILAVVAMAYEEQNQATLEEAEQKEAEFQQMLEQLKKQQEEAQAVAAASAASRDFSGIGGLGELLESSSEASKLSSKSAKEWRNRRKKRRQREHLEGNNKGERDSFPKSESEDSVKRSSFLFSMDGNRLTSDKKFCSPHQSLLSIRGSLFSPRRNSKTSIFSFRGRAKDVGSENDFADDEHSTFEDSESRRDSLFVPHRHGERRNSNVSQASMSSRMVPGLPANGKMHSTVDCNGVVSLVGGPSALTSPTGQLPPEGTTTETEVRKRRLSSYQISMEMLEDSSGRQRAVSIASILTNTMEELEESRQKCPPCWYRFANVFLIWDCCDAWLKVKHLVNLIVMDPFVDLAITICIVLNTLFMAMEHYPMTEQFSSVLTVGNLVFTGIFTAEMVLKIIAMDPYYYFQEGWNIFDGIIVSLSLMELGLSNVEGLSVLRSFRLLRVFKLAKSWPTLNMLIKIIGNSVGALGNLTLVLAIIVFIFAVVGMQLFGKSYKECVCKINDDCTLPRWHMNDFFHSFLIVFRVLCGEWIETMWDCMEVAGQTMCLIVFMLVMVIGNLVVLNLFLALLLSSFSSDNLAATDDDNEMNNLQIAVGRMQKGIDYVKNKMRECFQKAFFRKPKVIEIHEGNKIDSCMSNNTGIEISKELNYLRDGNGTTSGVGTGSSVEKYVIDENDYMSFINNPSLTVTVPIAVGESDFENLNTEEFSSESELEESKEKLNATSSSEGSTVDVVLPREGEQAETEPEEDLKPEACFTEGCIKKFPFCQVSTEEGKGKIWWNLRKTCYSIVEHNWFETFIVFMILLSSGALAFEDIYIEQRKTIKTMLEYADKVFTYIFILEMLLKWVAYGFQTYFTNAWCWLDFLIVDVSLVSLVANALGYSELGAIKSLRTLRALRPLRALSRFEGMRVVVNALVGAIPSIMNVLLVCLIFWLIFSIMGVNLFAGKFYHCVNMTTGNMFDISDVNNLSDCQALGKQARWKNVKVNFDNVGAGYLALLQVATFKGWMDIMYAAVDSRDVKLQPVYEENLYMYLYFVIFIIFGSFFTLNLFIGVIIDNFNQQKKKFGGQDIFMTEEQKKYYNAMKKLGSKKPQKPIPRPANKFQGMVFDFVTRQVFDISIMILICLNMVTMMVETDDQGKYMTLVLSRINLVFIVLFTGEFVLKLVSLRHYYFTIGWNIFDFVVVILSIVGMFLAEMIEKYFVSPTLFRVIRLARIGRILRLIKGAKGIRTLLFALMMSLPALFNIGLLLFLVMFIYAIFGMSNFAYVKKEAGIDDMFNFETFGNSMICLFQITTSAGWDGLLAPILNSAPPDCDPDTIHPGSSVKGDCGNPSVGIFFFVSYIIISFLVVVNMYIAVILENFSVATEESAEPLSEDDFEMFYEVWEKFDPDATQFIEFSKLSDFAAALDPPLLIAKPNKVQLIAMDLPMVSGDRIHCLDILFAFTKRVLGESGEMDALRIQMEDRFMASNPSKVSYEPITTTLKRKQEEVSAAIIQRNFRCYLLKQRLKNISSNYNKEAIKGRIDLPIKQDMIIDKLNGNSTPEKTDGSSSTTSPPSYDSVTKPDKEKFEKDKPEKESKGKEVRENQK
# [19] = molecular target: T3, Sodium channel protein type 3 subunit alpha; assay: Inhibition of NaV1.3 (unknown origin) at 25 Hz frequency by whole cell manual patch clamp technique; procedure, shortened: as §2
# [20] = Oral bioavailability in cynomolgus monkey; format: ADME, organism-based, Macaca fascicularis; conditions: in vivo
# [21] = Volume of distribution at steady state in iv dosed Sprague-Dawley rat; format: ADME, organism-based; conditions: in vivo, read-out: Vdss
# [22] = species: Oryctolagus cuniculus; assay: Cardioprotective activity in New Zealand rabbit model of LAD coronary artery occlusion-induced ischemia-reperfusion injury assessed as inhibition of ST segment elevation at 500 nM for 30 mins followed by induction of ischemia for 15 mins and subsequent reperfusion for 15 mins by electrocardiographic analysis; format: functional; conditions: 1 h, time 60 min
# [23] = species: Oryctolagus cuniculus; assay: Cardioprotective activity in rabbit model of left circumflex artery ligation-induced ischemia assessed as inhibition of VT-VF at 2.5 uM; format: functional, organism-based
# [24] = Metabolic stability in rat microsomes assessed as half life; format: ADME, Microsome
# [25] = species: Oryctolagus cuniculus; assay: Cardioprotective activity in rabbit model of left circumflex artery ligation-induced ischemia assessed as inhibition of VT-VF by electrocardiographic analysis; format: functional, organism-based
# [26] = molecular target: Sodium channel protein type 10 subunit alpha (Homo sapiens, UniProt Q9Y5Y9); assay: Inhibition of NaV1.8 (unknown origin) at 10 Hz frequency by whole cell manual patch clamp technique; procedure, shortened: as §2
# [27] = molecular target: T4, Sodium channel protein type 1 subunit alpha (Homo sapiens, UniProt P35498); assay: Inhibition of peak NaV1.1 (unknown origin) at 10 uM at 10 Hz frequency by manual patch clamp technique
# Procedure, shortened: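 Whole-cell manual patch clamp at room temperature, with series resistance compensated 90%.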
# [28] = Half-life in iv dosed Beagle dog; format: ADME, organism-based, Canis lupus familiaris; conditions: in vivo
# [29] = molecular target: NaV1.5 (Homo sapiens, UniProt Q14524); assay: Inhibition of human NaV1.5 expressed in HEK293 cells assessed as inhibition of peak sodium current measured at frequency 3 Hz at -20 mV resting membrane potential at 3 uM by electrophysiology assay relative to control; format: cell-based; conditions: HEK293 cells expressing human NaV1.5
# [30] = species: Oryctolagus cuniculus; assay: Cardioprotective activity in rabbit model of LAD coronary artery occlusion-induced ischemia-reperfusion injury assessed as inhibition of ST segment elevation by measuring maximum efficacy incubated with compound for 30 mins followed by induction of ischemia for 15 mins and subsequent reperfusion for 15 mins by electrocardiographic analysis relative to ranolazine; format: functional; conditions: 0.5 h
# [31] = Toxicity in New Zealand rabbit model of LAD coronary artery occlusion-induced ischemia-reperfusion injury assessed as effect on heart rate at 0.25 to 0.5 uM; design: species or system Oryctolagus cuniculus; conditions: in vivo, dose 0.25-0.5 µM
# [32] = Solubility of compound in water; format: physicochemical
# [33] = molecular target: T2, Sodium channel protein type 4 subunit alpha; assay: Inhibition of NaV1.4 (unknown origin) at 25 Hz frequency by whole cell manual patch clamp technique; procedure, shortened: as §2
# [34] = tested on: Oryctolagus cuniculus; assay: Cardioprotective activity in New Zealand rabbit model of LAD coronary artery occlusion-induced ischemia-reperfusion injury assessed as inhibition of ST segment elevation intravenously administered with compound for 30 mins followed by induction of ischemia for 15 mins and subsequent reperfusion for 15 mins by electrocardiographic analysis; format: functional
# [35] = Half-life in iv dosed Sprague-Dawley rat; format: ADME, organism-based; conditions: in vivo
# [36] = Clearance in iv dosed Sprague-Dawley rat; format: ADME, organism-based; conditions: in vivo
# [37] = species: Oryctolagus cuniculus; assay: Cardioprotective activity in rabbit assessed as decrease in chemically-induced Torsades des Pointes at 2.5 uM by electrocardiographic analysis; format: functional; design: scale not given: the % may be the effect or the level left
# [38] = Oral bioavailability in Beagle dog; format: ADME, organism-based, Canis lupus familiaris; conditions: in vivo
# [39] = molecular target: NaV1.1 (Homo sapiens, UniProt P35498); assay: Inhibition of NaV1.1 (unknown origin) expressed in cells assessed as inhibition of peak INa current at 10 uM at 25 Hz frequency by whole-cell patch clamp method relative to control; format: cell-based; conditions: cells expressing NaV1.1; procedure, shortened: as §2
# [40] = molecular target: T4, Sodium channel protein type 1 subunit alpha; assay: Inhibition of NaV1.1 (unknown origin) at 10 Hz frequency by whole cell manual patch clamp technique; procedure, shortened: as §2
# [41] = Metabolic stability in human microsomes assessed as half life; format: ADME, Microsome
# [42] = Inhibition of late sodium current channel (unknown origin) at 25 Hz frequency by whole cell patch clamp technique; conditions: Homo sapiens
# [43] = Toxicity in rat assessed as adverse event at > 10 uM; conditions: in vivo; procedure, shortened: as §1
# [44] = Volume of distribution at steady state in iv dosed Beagle dog; format: ADME, organism-based, Canis lupus familiaris; conditions: in vivo, read-out: Vdss
# [45] = species: Homo sapiens; assay: Inhibition of L-type calcium channel (unknown origin)
# [46] = Intrinsic clearance in cynomolgus monkey hepatocytes; format: ADME, cell-based, Macaca fascicularis, Hepatocyte; conditions: read-out: CLH (converted)
# [47] = Inhibition of peak sodium current (unknown origin) by manual patch clamp method; design: species or system Homo sapiens
# [48] = Intrinsic clearance in Sprague-dawley rat hepatocytes; format: ADME, cell-based, Hepatocyte; conditions: read-out: CLH (converted)
# [49] = Intrinsic clearance in human hepatocytes; format: ADME, cell-based, Hepatocyte; conditions: read-out: CLH
# Procedure, shortened: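 Clearance measured in pooled human hepatocytes with tritium-labelled compound.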
# [50] = Oral bioavailability in Sprague-Dawley rat; format: ADME, organism-based; conditions: in vivo
# [51] = species: Oryctolagus cuniculus; assay: Cardioprotective activity in New Zealand rabbit model of LAD coronary artery occlusion-induced ischemia-reperfusion injury assessed as inhibition of ST segment elevation at 0.5 uM for 30 mins followed by induction of ischemia for 15 mins and subsequent reperfusion for 15 mins by electrocardiographic analysis; format: functional; design: scale not given: the % may be the effect or the level left; conditions: time 60 min, 1 h
# [52] = Volume of distribution at steady state in iv dosed cynomolgus monkey; format: ADME, organism-based, Macaca fascicularis; conditions: in vivo, read-out: Vdss
# [53] = Toxicity in New Zealand rabbit model of LAD coronary artery occlusion-induced ischemia-reperfusion injury assessed as effect on blood pressure at 0.25 to 0.5 uM; design: species or system Oryctolagus cuniculus; conditions: in vivo, dose 0.25-0.5 µM
# [54] = Inhibition of ATX-II induced late sodium current (unknown origin) by manual patch clamp method; design: species or system Homo sapiens
structure (smiles),measurement,setting,value
O=C1c2cc(-c3ccc(OC(F)(F)F)cc3)ccc2OCCN1Cc1ncccn1 [ELECLAZINE],Activity,[1],Toxic
same,pIC50,[2],4.55
same,clearance,[3],0.7 mL/min/kg
same,Activity,[4],55%
same,half-life,[5],5 h
same,CLint scaled,[6],1 mL/min/kg
same,clearance,[7],1.83 mL/min/kg
same,Activity,[8],Non-Toxic
same,Activity,[9],Active
same,pIC50,[10],5.40
same,half-life,[11],5.9 h
same,Papp A→B,[12],34.6 ×10⁻⁶ cm/s
same,Activity,[13],62%
same,Papp B→A,[14],29 ×10⁻⁶ cm/s
same,pIC50,[15],4.89
same,Activity,[16],Active
same,pIC50,[17],6.15
same,pIC50,[18],4.80
same,pIC50,[19],5.46
same,bioavailability,[20],39%
same,Vd,[21],2.5 L/kg
same,inhibition in vivo at 0.5 µM,[22],93%
same,Activity,[23],Active
same,half-life,[24],3.33 h
same,pEC50,[25],5.77
same,pIC50,[26],4.73
same,inhibition (INH),[27],Not Active
same,half-life,[28],27.9 h
same,inhibition at 3 µM,[29],24%
same,Emax,[30],93%
same,Activity,[31],Non-Toxic
same,solubility,[32],24 µM
same,pIC50,[33],5.48
same,pEC50,[34],6.72
same,Activity,[34]; time 60.0 min,Dose-dependent effect
same,half-life,[35],13 h
same,clearance,[36],2.33 mL/min/kg
same,Activity,[37],100%
same,bioavailability,[38],100%
same,inhibition at 10 µM,[39],53%
same,pIC50,[40],4.02
same,half-life,[41],6.58 h
same,pIC50,[42],6.06
same,Activity,[43],Toxic
same,Vd,[44],1.6 L/kg
same,inhibition,[45],inactive
same,CLint scaled,[46],6 mL/min/kg
same,pIC50,[47],4.29
same,CLint scaled,[48],2.67 mL/min/kg
same,CLint scaled,[49],< 0.25 mL/min/kg
same,bioavailability,[50],91%
same,Activity,[51],93%
same,Vd,[52],1.5 L/kg
same,Activity,[53],Non-Toxic
same,pIC50,[54],6.21
